This note sets out measurements from ChEMBL document CHEMBL1144221, “Novel naphthoquinone and quinolinedione inhibitors of CDC25 phosphatase activity with antiproliferative properties” (Bioorg Med Chem, 2008).

Assay [1] concerns HeLa. Briefly: Cell cycle arrest in asynchronous human HeLa cells assessed as accumulation at G0/G1 phase at 10 uM after 24 hrs by flow cytometry. Type of assay: functional. The method, boiled down: (§1)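 Asynchronous HeLa cells grown 24 h, then treated 24 h at 10 or 50 µM. Cells were trypsinized, fixed in cold ethanol and permeabilized with 0.25% Triton X-100. They were stained with anti-H3P/Alexa 488 antibody, treated with RNase and stained with propidium iodide (10 µg/mL). Flow cytometry gave the percentage of cells in G0/G1, S and G2/M. Three independent runs; DMSO served as negative control.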
(In general: Flow cytometry measures light scatter and fluorescence of single cells or particles in a stream.)

In assay [2] the test system is HeLa. Kind of assay: Cell cycle arrest in asynchronous human HeLa cells assessed as accumulation at G2/M phase at 10 uM after 24 hrs by flow cytometry. In kind it is functional. In a few lines: as §1
In assay [3] the test system is HeLa. Briefly: Cytotoxicity against human HeLa cells after 96 h by WST1 colorimetric assay. Background: Formazan colour is commonly taken as a measure of viable cells.
Assay [4] deals with HeLa. Briefly: Antiproliferative activity against human HeLa cells after 10 days by clonogenic assay. In kind it is functional, cell-based. The note with it: 240 h. The method, boiled down: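 HeLa cells seeded at 100 cells/well, grown 24 h at 37 °C in 5% CO₂, then given medium with inhibitor at increasing concentrations (up to 100 µM) for 10 days. Colonies were fixed in 10% formaldehyde, stained with crystal violet and counted to get plating efficiency. IC50 was taken from the dose-response curve.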

For assay [5], the system named is HeLa. Kind of assay: Cell cycle arrest in asynchronous human HeLa cells assessed as accumulation at S phase at 10 uM after 24 hrs by flow cytometry. Type of assay: functional. In a few lines: as §1
Assay [6] addresses T1, M-phase inducer phosphatase 2 (Homo sapiens, UniProt P30305).
T1 sequence (P30305 whole entry): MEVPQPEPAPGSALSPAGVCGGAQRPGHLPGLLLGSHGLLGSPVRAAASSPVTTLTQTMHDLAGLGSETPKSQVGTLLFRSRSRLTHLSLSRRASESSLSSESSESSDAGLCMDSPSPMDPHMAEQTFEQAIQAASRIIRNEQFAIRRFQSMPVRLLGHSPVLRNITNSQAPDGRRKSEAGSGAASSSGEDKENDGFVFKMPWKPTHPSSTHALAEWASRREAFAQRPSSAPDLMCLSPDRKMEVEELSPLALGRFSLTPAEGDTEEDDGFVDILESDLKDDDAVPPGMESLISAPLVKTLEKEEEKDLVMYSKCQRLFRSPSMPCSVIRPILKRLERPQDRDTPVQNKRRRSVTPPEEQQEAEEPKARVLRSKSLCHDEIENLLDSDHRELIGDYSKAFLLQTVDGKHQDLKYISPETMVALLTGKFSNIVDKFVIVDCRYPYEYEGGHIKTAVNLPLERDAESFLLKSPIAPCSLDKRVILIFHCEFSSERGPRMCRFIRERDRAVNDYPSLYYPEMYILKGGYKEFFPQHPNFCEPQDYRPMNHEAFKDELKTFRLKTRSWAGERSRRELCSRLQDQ
Kind of assay: Inhibition of human recombinant fused MBP-CDC25B3.

Assay [7] deals with T1, M-phase inducer phosphatase 2. Briefly: Inhibition of human recombinant CDC25B.

SMILES strings stand for the structures.

In general, IC50 refers to the concentration that gives 50% inhibition. Consider `O=C1C(SCCO)=C(SCCO)C(=O)c2ccccc21`, for which the Activity is reported as 56% with HeLa [1], 19% in the assay on HeLa [2] and 25% in the assay with HeLa [5]. Also, the half-maximal inhibitory concentration (IC50) is 10.8 µM in the assay with HeLa [3] and 8.5 µM with HeLa [4].
For the compound `O=C1C(Br)=C(Br)C(=O)c2ncccc21`, the values for the IC50 (in assay [6]; with HeLa [3]) were 5.3 µM and 21.5 µM, respectively.
On to `O=C(CSC1=C(SCC(=O)OCc2ccccc2)C(=O)c2ccccc2C1=O)OCc1ccccc1`, for which, in assay [7], the IC50 came to 3.4 µM.
Still for that read-out and setting: then `C[C@@]12CCCc3coc(c31)C(=O)c1cc3c(cc12)C(=O)C1=C(NCCS1(=O)=O)C3=O` [ADOCIAQUINONE B], with 0.07 µM.
